Results on 55 sequences are retold here after the array DNA melting data of Ke et al. (doi:10.1101/2024.01.08.574731).

A short description of data set [1]: melting temperature; fluorescence melt of hairpins on a sequencing array, two-state fit, raised by 9.35 °C to match UV melts. To be noted: sodium 0.088 M. The method in brief: (§1)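 In 50 mM Na-HEPES pH 8.0 containing 25 mM NaCl, hairpins from the library on a sequenced MiSeq flow cell were imaged for Cy3 fluorescence at 2.5 °C steps up to 60 °C, with Cy3 and quencher oligos annealed. After normalisation to pre-quench Cy3 and to control constructs, two-state fits with bootstrapping gave melting temperature and folding enthalpy. Four replicates were combined by inverse-variance weighting, and fitted temperatures were shifted up by 9.35 °C to match UV melts.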

A short description of data set [2]: folding enthalpy; higher = less favourable; fluorescence melt of hairpins on a sequencing array, two-state fit. To be noted: sodium 0.088 M. The gist of the method: as §1

Turning to CGTATCGGAAACGAGACG (((.(((....))).))), the Tm in data set [1] was 53.3 °C. Also, the folding enthalpy in data set [2] was -35.2 kcal/mol.

Turning to CGTCCGGAAACGGCGACG ((((((....)))..))), in data set [1], the Tm was 46.7 °C. Also, the folding enthalpy in data set [2] was -13.6 kcal/mol.

Take CGTCCGGAAACGGGACG ((((((....))).))): in data set [1], the Tm was determined as 55.8 °C. Also, the folding enthalpy in data set [2] was -30.4 kcal/mol.

In the case of CGTCCGGAAACGGGGACG ((((((....)))..))), the Tm in data set [1] amounted to 48.3 °C. Further, the folding enthalpy in data set [2] was -25 kcal/mol.

As to CGTCCGGAAACGGTGACG ((((((....)))..))), the Tm in data set [1] worked out at 41 °C. Moreover, the folding enthalpy in data set [2] was -21.9 kcal/mol.

Turning to CGTCGCCGGAAACGGACG (((..(((....)))))), the Tm in data set [1] was 47.1 °C. In addition, the folding enthalpy in data set [2] was -17.8 kcal/mol.

For the sequence CGTCTTCGGAAACGAACG (((..(((....)))))), in data set [1], the Tm came out at 29.8 °C. In data set [2], the folding enthalpy was -11.3 kcal/mol.

For the sequence CGTGAACGGAAACGTACG (((..(((....)))))), the Tm in data set [1] was found to be 35.3 °C. Besides, in data set [2], the folding enthalpy was -21.1 kcal/mol.

Regarding CGTGACGGAAACGTAACG (((.(((....))).))), the Tm in data set [1] was 50.3 °C. Besides, the folding enthalpy in data set [2] was -37.4 kcal/mol.

On to CGTGACGGAAACGTGACG (((.(((....))).))), for which the Tm in data set [1] is 48.9 °C. For the same sequence, the folding enthalpy in data set [2] was -26.2 kcal/mol.

For the sequence CGTGATCGGAAACGAACG (((..(((....)))))), the Tm in data set [1] is 28.6 °C. For the same sequence, the folding enthalpy in data set [2] was -8.71 kcal/mol.

As for CGTGCCCGGAAACGGACG (((..(((....)))))), the Tm in data set [1] is 32.9 °C. In addition, the folding enthalpy in data set [2] was -14.8 kcal/mol.

In the case of CGTGCGGAAACGCGAACG ((((((....)))..))), the Tm in data set [1] amounted to 47.6 °C. Further, in data set [2], the folding enthalpy is -23.3 kcal/mol.

For the sequence CGTGCGGAAACGCTAACG ((((((....)))..))), the Tm in data set [1] stood at 43.5 °C. For the same sequence, the folding enthalpy in data set [2] was -20 kcal/mol.

On to CGTGGCGGAAACGCAACG (((.(((....))).))), for which the Tm in data set [1] turned out to be 56.8 °C. Moreover, the folding enthalpy in data set [2] was -38.7 kcal/mol.

Take CGTGTCGGAAACGAGACG (((.(((....))).))): the Tm in data set [1] came to 51.7 °C. Moreover, the folding enthalpy in data set [2] is -36 kcal/mol.

With CGTTACGGAAACGTTACG (((.(((....))).))), in data set [1], the Tm is 48 °C. In data set [2], the folding enthalpy was -26.9 kcal/mol.

CGTTCGGAAACGAAACG ((((((....))).))): the Tm in data set [1] turned out to be 45.8 °C. Further, the folding enthalpy in data set [2] was -27.8 kcal/mol.

For the sequence CGTTCGGAAACGACGACG ((((((....)))..))), the Tm in data set [1] is 37.5 °C. Besides, the folding enthalpy in data set [2] was -15.9 kcal/mol.

Consider CGTTCGGAAACGAGACG ((((((....))).))), for which the Tm in data set [1] is 39 °C. Further, the folding enthalpy in data set [2] was -24.1 kcal/mol.

In the case of CGTTCGGAAACGAGTACG ((((((....)))..))), the Tm in data set [1] was 35.9 °C. For the same sequence, the folding enthalpy in data set [2] is -18.8 kcal/mol.

Turning to CGTTGCGGAAACGCACG (((.(((....)))))), the Tm in data set [1] came to 52.8 °C. Also, the folding enthalpy in data set [2] is -21.4 kcal/mol.

Regarding CGTTGGAAACAACG (((((....))))), the Tm in data set [1] amounted to 52.9 °C. Further, in data set [2], the folding enthalpy was -30.3 kcal/mol.

On to CTAAGGAAACTTAG (((((....))))), for which the Tm in data set [1] worked out at 29.8 °C. For the same sequence, the folding enthalpy in data set [2] was -10.7 kcal/mol.

In the case of CTAATGAAAATTAG (((((....))))), the Tm in data set [1] was 26 °C. Also, the folding enthalpy in data set [2] was -7.43 kcal/mol.

In the case of CTACTGAAAAGTAG (((((....))))), the Tm in data set [1] is 44.3 °C. The folding enthalpy in data set [2] was -13.5 kcal/mol.

For the sequence CTAGTGAAAACTAG (((((....))))), the Tm in data set [1] worked out at 42.4 °C. In data set [2], the folding enthalpy is -15 kcal/mol.

Turning to CTCACGAAAGTGAG (((((....))))), the Tm in data set [1] was determined as 61 °C. Besides, in data set [2], the folding enthalpy was -22.2 kcal/mol.

With CTCCGGAAACGGAG (((((....))))), the Tm in data set [1] turned out to be 55.1 °C. Moreover, the folding enthalpy in data set [2] is -24 kcal/mol.

CTGAGGAAACTCAG (((((....))))): in data set [1], the Tm was 47.1 °C. Besides, in data set [2], the folding enthalpy is -20.1 kcal/mol.

In the case of CTTATGAAAATAAG (((((....))))), the Tm in data set [1] is 25.1 °C. Also, in data set [2], the folding enthalpy is -11.4 kcal/mol.

CTTCCGAAAGGAAG (((((....))))): in data set [1], the Tm came to 55.8 °C. The folding enthalpy in data set [2] was -21.3 kcal/mol.

CTTGAGAAATCAAG (((((....))))): the Tm in data set [1] came out at 35.6 °C. Also, the folding enthalpy in data set [2] was -11.1 kcal/mol.

For GAAAAAGGAAACTTTTTC (((((((....))))))), the Tm in data set [1] was determined as 46 °C. The folding enthalpy in data set [2] is -39.7 kcal/mol.

In the case of GAAAACACGAAAGTGTTC (((..(((....)))))), in data set [1], the Tm came out at 35.9 °C. Also, the folding enthalpy in data set [2] was -11.9 kcal/mol.

For the sequence GAAAACGAAAGTTGATTC ((((((....)))..))), the Tm in data set [1] was 33.6 °C. Also, the folding enthalpy in data set [2] was -17.8 kcal/mol.

With GAAAACGCGAAAGCGTTC (((..(((....)))))), the Tm in data set [1] came to 41.1 °C. Further, the folding enthalpy in data set [2] is -8.84 kcal/mol.

For GAAAACGGAAACGTTCTC ((.((((....)))).)), the Tm in data set [1] was found to be 30.4 °C. In addition, the folding enthalpy in data set [2] was -12.7 kcal/mol.

Consider GAAAAGGGAAACTTTTTC (((((.(....).))))), for which the Tm in data set [1] was 29.6 °C. Also, in data set [2], the folding enthalpy was -11.5 kcal/mol.

As to GAAAATCCGAAAGGATTC (((..(((....)))))), the Tm in data set [1] was determined as 33.4 °C. Besides, the folding enthalpy in data set [2] was -11.8 kcal/mol.

With GAAAATGGAAACATTTTC (((((((....))))))), in data set [1], the Tm was found to be 51 °C. In data set [2], the folding enthalpy is -44.6 kcal/mol.

GAAACCCGAAAGGGCTTC (((.(((....))).))): the Tm in data set [1] came out at 46.4 °C. Further, in data set [2], the folding enthalpy was -24.9 kcal/mol.

On to GAAACCCGAAAGGGGTTC (((.(((....))).))), for which the Tm in data set [1] amounted to 59.2 °C. Further, in data set [2], the folding enthalpy was -29 kcal/mol.

For the sequence GAAACCGAAAGGTATTC ((((((....))).))), the Tm in data set [1] is 31.6 °C. For the same sequence, the folding enthalpy in data set [2] was -14.1 kcal/mol.

With GAAACCGAAAGGTCTTC ((((((....))).))), in data set [1], the Tm was found to be 40.4 °C. The folding enthalpy in data set [2] is -19.4 kcal/mol.

Turning to GAAACCGAAAGGTGTTC ((((((....))).))), the Tm in data set [1] is 36.5 °C. In data set [2], the folding enthalpy was -13 kcal/mol.

For the sequence GAAACCGGAAACGGTCTC ((.((((....)))).)), in data set [1], the Tm came to 35.5 °C. Also, in data set [2], the folding enthalpy is -14.2 kcal/mol.

In the case of GAAACGCGAAAGCGCTTC (((.(((....))).))), in data set [1], the Tm came out at 51.5 °C. In data set [2], the folding enthalpy was -18.7 kcal/mol.

For GAAACGCGAAAGCGGTTC (((.(((....))).))), the Tm in data set [1] was 66.3 °C. In data set [2], the folding enthalpy was -27.2 kcal/mol.

With GAAACGGAAACGTTTC ((((((....)))))), the Tm in data set [1] stood at 55.3 °C. The folding enthalpy in data set [2] is -39.8 kcal/mol.

For the sequence GAAACGGGAAACCGCTTC (((.(((....))).))), the Tm in data set [1] stood at 40.4 °C. In addition, in data set [2], the folding enthalpy was -24.2 kcal/mol.

GAAACGGGAAACCGTCTC ((.((((....)))).)): the Tm in data set [1] worked out at 32.9 °C. The folding enthalpy in data set [2] is -13.5 kcal/mol.

On to GAAACTGGAAACAGCTTC (((.(((....))).))), for which the Tm in data set [1] worked out at 32.5 °C. Besides, in data set [2], the folding enthalpy was -31.1 kcal/mol.

Turning to GAAACTGGAAACAGTTTC (((((((....))))))), the Tm in data set [1] was found to be 56.9 °C. The folding enthalpy in data set [2] is -51.5 kcal/mol.

With GAAAGCACGAAAGTGTTC (((..(((....)))))), in data set [1], the Tm is 24 °C. In addition, the folding enthalpy in data set [2] is -9.28 kcal/mol.
